Results as given in ChEMBL document CHEMBL1139875, “Discovery of 4-aminobutyric acid derivatives possessing anticonvulsant and antinociceptive activities: a hybrid pharmacophore approach” (2007).

Columns and labels:
Type in all cases: functional
[1] = system: Rattus norvegicus; test: Antihyperalgesic effects in Sprague-Dawley rat CCI model assessed as duration of paw withdrawal at 100 mg/kg, ip after 1.5 hrs; settings: route intraperitoneal
[2] = species on record: Rattus norvegicus; test: Anti-dynamic allodynic effect in Sprague-Dawley rat CCI model assessed as latency to paw withdrawal after 1.5 hr
Method in brief: (§1)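 Rats with sciatic nerve chronic constriction injury (pentobarbital 65 mg/kg i.p. anaesthesia), baseline and day 9 testing, then drug per randomization table. After 10 min acclimatization, affected plantar surface stroked mildly with a cotton-bud; paw lift recorded. n = 4; retested 0.5-2.5 h post-dose.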

[3] = system: Rattus norvegicus; test: Anti-cold allodynia effect in Sprague-Dawley rat SNL model assessed as duration of paw withdrawal 100 mg/kg, ip after 2 hrs; settings: route intraperitoneal
Method in brief: (§2)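 Left L5 spinal nerve ligation under pentobarbital (65 mg/kg i.p.). Allodynic rats dosed i.p. 100 mg/kg, vehicle 30% v/v PEG 400 in water. Acetone (100-200 µL) misted onto midplantar affected paw after 10 min acclimatization; paw withdrawal duration, mean of three samples at least 3 min apart; n = 4 rats.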

[4] = system: Rattus norvegicus; test: Effect on spontaneous pain in Sprague-Dawley rat CCI model assessed as duration of paw withdrawal at 100 mg/kg, ip after 1 hr; settings: route intraperitoneal
Method in brief: (§3)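 CCI rats (n = 4) dosed 100 mg/kg i.p. (vehicle 30% v/v PEG 400 in water). After 10 min acclimatization in a cage 5 cm above ground, cumulative time the ipsilateral paw was held off the floor over 5 min recorded, excluding locomotion lifts. Mean ± SEM; ANOVA/Bonferroni versus predrug.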

[5] = system: Rattus norvegicus; test: Effect on spontaneous pain in Sprague-Dawley rat CCI model assessed as duration of paw withdrawal at 100 mg/kg, ip after 1.5 hrs; settings: route intraperitoneal
Method in brief: (§4)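 Unilateral CCI of sciatic nerve (Bennett and Xie) in Sprague-Dawley rats under i.p. pentobarbital sodium (65 mg/kg). Spontaneous pain is scored over 5 min after 10 min acclimatization, as cumulative time the ipsilateral paw is held off the floor. Paw lifts from locomotion or repositioning are excluded. Drug is given at 100 mg/kg i.p. with 30% v/v PEG 400 vehicle. Mean ± SEM, n = 4, compared with predrug by ANOVA/Bonferroni.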

[6] = system: Rattus norvegicus; test: Antihyperalgesic effects in Sprague-Dawley rat SNL model assessed as duration of paw withdrawal at 100 mg/kg, ip after 2.5 hrs, ip; settings: route intraperitoneal
Method in brief: (§5)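 L5 SNL rats (n = 4), dosed 100 mg/kg i.p. (vehicle 30% v/v PEG 400 in water). Pin-prick to midplantar ipsilateral left hindpaw; withdrawal duration, mean of three responses; ≥2 s defined abnormal. Mean ± SEM; one-way ANOVA with Bonferroni versus predrug.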

[7] = system: Rattus norvegicus; test: Antihyperalgesic effects in Sprague-Dawley rat SNL model assessed as duration of paw withdrawal at 100 mg/kg, ip after 0.5 hr, ip; settings: route intraperitoneal; method in brief: as §5
[8] = species on record: Rattus norvegicus; test: Anti-dynamic allodynic effect in Sprague-Dawley rat CCI model assessed as latency to paw withdrawal after 2 hr; method in brief: as §1
[9] = species on record: Rattus norvegicus; test: Anti-dynamic allodynic effect in Sprague-Dawley rat CCI model assessed as latency to paw withdrawal after 2.5 hr; method in brief: as §1
[10] = system: Rattus norvegicus; test: Antihyperalgesic effects in Sprague-Dawley rat CCI model assessed as duration of paw withdrawal at 100 mg/kg, ip after 0.5 hr; settings: route intraperitoneal
[11] = system: Rattus norvegicus; test: Antihyperalgesic effects in Sprague-Dawley rat CCI model assessed as duration of paw withdrawal at 100 mg/kg, ip after 2 hrs; settings: route intraperitoneal
[12] = system: Rattus norvegicus; test: Antihyperalgesic effects in Sprague-Dawley rat CCI model assessed as duration of paw withdrawal at 100 mg/kg, ip after 1 hr; settings: route intraperitoneal
[13] = system: Rattus norvegicus; test: Anti-cold allodynia effect in Sprague-Dawley rat CCI model assessed as duration of paw withdrawal 100 mg/kg, ip after 2 hr; settings: route intraperitoneal
Method in brief: (§6)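 CCI by sciatic nerve ligation under pentobarbital (65 mg/kg i.p.). Rats tested at baseline and 9 days post-surgery; those with allodynia dosed i.p. 100 mg/kg, vehicle 30% v/v PEG 400 in water. Acetone (100-200 µL) misted on midplantar affected paw; withdrawal duration recorded, three samples averaged, at least 3 min apart; n = 4.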

[14] = system: Rattus norvegicus; test: Antihyperalgesic effects in Sprague-Dawley rat SNL model assessed as duration of paw withdrawal at 100 mg/kg, ip after 1.5 hrs, ip; settings: route intraperitoneal; method in brief: as §5
[15] = system: Rattus norvegicus; test: Effect on spontaneous pain in Sprague-Dawley rat CCI model assessed as duration of paw withdrawal at 100 mg/kg, ip after 0.5 hr; settings: route intraperitoneal; method in brief: as §3
[16] = species on record: Rattus norvegicus; test: Anti-dynamic allodynic effect in Sprague-Dawley rat CCI model assessed as latency to paw withdrawal after 0.5 hr; method in brief: as §1
[17] = system: Rattus norvegicus; test: Antihyperalgesic effects in Sprague-Dawley rat SNL model assessed as duration of paw withdrawal at 100 mg/kg, ip after 1 hr, ip; settings: route intraperitoneal; method in brief: as §5
[18] = system: Rattus norvegicus; test: Anti-cold allodynia effect in Sprague-Dawley rat SNL model assessed as duration of paw withdrawal 100 mg/kg, ip after 2.5 hrs; settings: route intraperitoneal; method in brief: as §2
[19] = system: Rattus norvegicus; test: Anti-cold allodynia effect in Sprague-Dawley rat CCI model assessed as duration of paw withdrawal at 100 mg/kg, ip after 0.5 hr; settings: route intraperitoneal; method in brief: as §6
[20] = system: Rattus norvegicus; test: Antihyperalgesic effects in Sprague-Dawley rat CCI model assessed as duration of paw withdrawal at 100 mg/kg, ip after 2.5 hrs; settings: route intraperitoneal
[21] = system: Rattus norvegicus; test: Effect on spontaneous pain in Sprague-Dawley rat SNL model assessed as duration of paw withdrawal at 100 mg/kg, ip after 0.5 hr; settings: route intraperitoneal
Method in brief: (§7)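 Rats underwent left L5 spinal nerve ligation (Kim and Chung) under i.p. pentobarbital (65 mg/kg). Spontaneous pain is recorded for 5 min after 10 min acclimatization, as cumulative duration the ipsilateral paw is lifted, excluding locomotor lifts. Dosing is 100 mg/kg i.p. in 30% v/v PEG 400/water, with testing at 0.5–2.5 h. Four rats, mean ± SEM versus predrug, one-way ANOVA with Bonferroni.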

[22] = system: Rattus norvegicus; test: Effect on spontaneous pain in Sprague-Dawley rat CCI model assessed as duration of paw withdrawal at 100 mg/kg, ip after 2 hrs; settings: route intraperitoneal; method in brief: as §4
[23] = system: Rattus norvegicus; test: Effect on spontaneous pain in Sprague-Dawley rat SNL model assessed as duration of paw withdrawal at 100 mg/kg, ip after 2 hrs; settings: route intraperitoneal; method in brief: as §7
[24] = system: Rattus norvegicus; test: Effect on spontaneous pain in Sprague-Dawley rat SNL model assessed as duration of paw withdrawal at 100 mg/kg, ip after 2.5 hrs; settings: route intraperitoneal; method in brief: as §7
[25] = species on record: Rattus norvegicus; test: Anti-dynamic allodynic effect in Sprague-Dawley rat CCI model assessed as latency to paw withdrawal after 1 hr; method in brief: as §1
[26] = system: Rattus norvegicus; test: Effect on spontaneous pain in Sprague-Dawley rat CCI model assessed as duration of paw withdrawal at 100 mg/kg, ip after 2.5 hrs; settings: route intraperitoneal; method in brief: as §4

## NCC1(CC(=O)O)CCCCC1 [GABAPENTIN]
[1]
  Activity: 10.7 s
[2]
  Activity: 5.5 s
[3]
  Activity: 7.6 s
[4]
  Activity: 15.5 s
[5]
  Activity: 13.1 s
[6]
  Activity: 8.8 s
[7]
  Activity: 20.1 s
[8]
  Activity: 5.9 s
[9]
  Activity: 6.6 s
[10]
  Activity: 36.8 s
[11]
  Activity: 9.2 s
[12]
  Activity: 12.3 s
[13]
  Activity: 7.5 s
[14]
  Activity: 10 s
[15]
  Activity: 62.2 s
[16]
  Activity: 1.6 s
[17]
  Activity: 10.2 s
[18]
  Activity: 6.9 s
[19]
  Activity: 26.8 s
[20]
  Activity: 8.4 s
[21]
  Activity: 29.7 s
[22]
  Activity: 11 s
[23]
  Activity: 9.1 s
[24]
  Activity: 10.1 s
[25]
  Activity: 4.6 s
[26]
  Activity: 18.1 s
